What all share (format): functional
Experiment [1] relates to Candida albicans. The experiment is described as follows: Minimum inhibitory concentration of Candida albicans growth. The following applies: Candida albicans. The method, boiled down: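 Candida albicans ATCC 10231 in YM broth at 22 °C. Overnight culture added to sample in 4% DMSO in water, about 1 × 10^5 cells/well, 150 μL, duplicate. Growth scored visually at 48 h. MIC is reported as a concentration range: full inhibition at the upper value, viable cells at the lower. Amphotericin B was the positive control.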

In experiment [2] the test system is Escherichia coli. The experiment is described as follows: (§1) Minimum inhibitory concentration of Escherichia coli growth.
In experiment [3] the test system is Escherichia coli. Described as §1. The following applies: Escherichia coli; read-out: MIC.
The subject of experiment [4] is Enterococcus faecalis. Kind of experiment: Minimum inhibitory concentration of Enterococcus faecalis growth. The method, boiled down:
(§2)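 Broth-microdilution at 37 °C. Strains and media: E. faecalis ATCC 29212 in Todd-Hewitt, K. pneumoniae ATCC 13883 and P. vulgaris ATCC 8427 in nutrient broth, S. aureus ATCC 25923 in trypticase soy broth. About 1 × 10^7 cells/well, sample in 4% DMSO in water, duplicate. A595 read at 24 h versus a no-compound well. MIC is reported as a range. Ampicillin and tetracycline were controls.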

Experiment [5] has as its system Klebsiella pneumoniae. Kind of experiment: Minimum inhibitory concentration of Klebsiella pneumoniae growth. In a few lines: as §2
For experiment [6], the system named is Proteus vulgaris. The experiment is described as follows: Minimum inhibitory concentration of Proteus vulgaris growth. The method, boiled down: as §2
Experiment [7] has as its system Pseudomonas aeruginosa. The experiment is described as follows: Minimum inhibitory concentration of Pseudomonas aeruginosa growth. In a few lines:
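Pseudomonas aeruginosa ATCC 27853 in nutrient broth at 37 °C. About 1 × 10^7 cells/well, sample in 4% DMSO in water, 150 μL, duplicate. Growth relative to an untreated well was read at A595 after 24 h. MIC is given as a range, complete inhibition at the higher concentration. Ciprofloxacin was the positive control.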

In experiment [8] the test system is Streptococcus pyogenes. Kind of experiment: Minimum inhibitory concentration of Streptococcus pyogenes (wt) growth. The method, boiled down:
(§3)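 Streptococcus pyogenes in Todd-Hewitt broth at 37 °C. The tier II strain is ATCC 49399. Overnight culture at about 1 × 10^7 cells/well, sample in 4% DMSO in water, duplicate. Percent growth versus a no-compound well by A595 at 24 h. MIC is a concentration range: full inhibition at the upper value, growth at the lower. Ampicillin and tetracycline were controls.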

Experiment [9] has as its system Streptococcus pyogenes. Kind of experiment: Minimum inhibitory concentration of Streptococcus pyogenes growth. Particulars: Streptococcus pyogenes; read-out: MIC. The method, boiled down:
as §3

Experiment [10] deals with Staphylococcus aureus. Kind of experiment: Minimum inhibitory concentration of Staphylococcus aureus growth. The method, boiled down:
as §2

Molecules are shown by their SMILES. ≈ marks a conversion by molar mass, not a printed value.

The MIC is the least concentration at which growth counts as inhibited. For `O=[N+]([O-])c1cccc(CN(CCNCCCO)Cc2cccc(CN(Cc3cccc([N+](=O)[O-])c3)Cc3cccc([N+](=O)[O-])c3)n2)c1`, the MIC in experiment [1] is > 100 µM; in experiment [2] it was > 100 µM; in experiment [3], 10 µM (≈ 6.44 µg/mL); in experiment [4], > 100 µM; in [5] it was > 100 µM; in experiment [6], > 100 µM. Further, the MIC in experiment [7] was > 100 µM; in experiment [8], 12 µM (≈ 7.72 µg/mL); in [9] it was 5 µM (≈ 3.22 µg/mL); in experiment [10] it was 12 µM (≈ 7.72 µg/mL).

On to `COC(=O)c1cccc(CN(Cc2cccc(C(F)(F)F)c2)Cc2cccc(CN(CCNCCCO)Cc3cccc(C)c3)n2)c1`, for which the MIC in experiment [1] was < 12.5 µM; in [2], > 100 µM; in experiment [3] it was 25 µM (≈ 16.2 µg/mL); in experiment [4], 6 µM (≈ 3.89 µg/mL); in [5], > 100 µM; in [6], > 100 µM. Also, the MIC was > 100 µM in experiment [7], 6 µM (≈ 3.89 µg/mL) in experiment [8], 5 µM (≈ 3.24 µg/mL) in [9] and 12 µM (≈ 7.79 µg/mL) in [10].

For `Cc1cccc(CN(CCNCCCO)Cc2cccc(CN(Cc3cccc(C)c3)Cc3cccc(C)c3)n2)c1`, the MIC in [1] is 12 µM (≈ 6.61 µg/mL); in [2], 6 µM (≈ 3.3 µg/mL); in [3], 5 µM (≈ 2.75 µg/mL); in experiment [4] it was 6 µM (≈ 3.3 µg/mL); in experiment [5], > 100 µM; in experiment [6], > 100 µM. For the same compound, the minimum inhibitory concentration (MIC) in experiment [7] was > 100 µM; in [8], 6 µM (≈ 3.3 µg/mL); in experiment [9] it was 5 µM (≈ 2.75 µg/mL); in experiment [10], 6 µM (≈ 3.3 µg/mL).

Regarding `Cc1cccc(CN(CCNCCCO)Cc2cccc(CN(Cc3cccc(C(F)(F)F)c3)Cc3cccc(C(F)(F)F)c3)n2)c1`, the MIC was > 100 µM in experiment [1]; > 100 µM in [2]; 25 µM (≈ 16.5 µg/mL) in experiment [3]; 6 µM (≈ 3.95 µg/mL) in experiment [4]; > 100 µM in experiment [5]; > 100 µM in experiment [6]. The MIC in experiment [7] is > 100 µM; in experiment [8], 6 µM (≈ 3.95 µg/mL); in [9], 5 µM (≈ 3.29 µg/mL); in [10], 12 µM (≈ 7.9 µg/mL).

Regarding `NCc1cccc(CNCCNCCCO)n1`, the MIC in [1], in experiment [3] and in experiment [9] was > 100 µM in each case.

As to `OCCCNCCN(Cc1cccc(C(F)(F)F)c1)Cc1cccc(CN(Cc2cccc(F)c2)Cc2cccc(C(F)(F)F)c2)n1`, the minimal inhibitory concentration (MIC) in experiment [1] was > 100 µM; in experiment [2] it was > 100 µM; in [3], 6 µM (≈ 3.98 µg/mL); in experiment [4], 6 µM (≈ 3.98 µg/mL); in [5], > 100 µM; in [6], > 100 µM. Further, the MIC was > 100 µM in experiment [7], 6 µM (≈ 3.98 µg/mL) in experiment [8], 6 µM (≈ 3.98 µg/mL) in [9] and 12 µM (≈ 7.95 µg/mL) in [10].

For `OCCCNCCN(Cc1cccc(C(F)(F)F)c1)Cc1cccc(CN(Cc2ccccc2)Cc2cccc(C(F)(F)F)c2)n1`, the minimum inhibitory concentration (MIC) in [1] is > 100 µM; in experiment [2], > 100 µM; in experiment [3], 3 µM (≈ 1.93 µg/mL); in [4], 12 µM (≈ 7.74 µg/mL); in experiment [5], 50 µM (≈ 32.2 µg/mL); in experiment [6], > 100 µM. For the same compound, the MIC was > 100 µM in experiment [7], 12 µM (≈ 7.74 µg/mL) in experiment [8], 3 µM (≈ 1.93 µg/mL) in experiment [9] and 25 µM (≈ 16.1 µg/mL) in experiment [10].

As for `Cc1cccc(CN(Cc2cccc(C(F)(F)F)c2)Cc2cccc(CN(CCNCCCO)Cc3cccc(C(F)(F)F)c3)n2)c1`, the MIC in experiment [1] was > 100 µM; in [2], > 100 µM; in experiment [3] it was 3 µM (≈ 1.98 µg/mL); in experiment [4], 6 µM (≈ 3.95 µg/mL); in [5] it was 100 µM (≈ 65.9 µg/mL); in experiment [6] it was > 100 µM. Moreover, the MIC was > 100 µM in experiment [7], 6 µM (≈ 3.95 µg/mL) in [8], 3 µM (≈ 1.98 µg/mL) in experiment [9] and 12 µM (≈ 7.9 µg/mL) in [10].

As for `OCCCNCCN(Cc1cccc(C(F)(F)F)c1)Cc1cccc(CN(Cc2cccc(C(F)(F)F)c2)Cc2cccc(C(F)(F)F)c2)n1`, the MIC in experiment [1] was > 100 µM; in [2] it was > 100 µM; in experiment [3] it was 5 µM (≈ 3.56 µg/mL); in experiment [4], > 100 µM; in [5], > 100 µM; in [6] it was > 100 µM. Also, the MIC is > 100 µM in experiment [7], 12 µM (≈ 8.55 µg/mL) in experiment [8], 5 µM (≈ 3.56 µg/mL) in [9] and 6 µM (≈ 4.28 µg/mL) in [10].

Take `Cc1cccc(CN(CCNCCCO)Cc2cccc(CN(Cc3ccccc3)Cc3cccc(C(F)(F)F)c3)n2)c1`: the minimal inhibitory concentration (MIC) in experiment [1] is < 12.5 µM; in [2], 25 µM (≈ 14.8 µg/mL); in experiment [3] it was 5 µM (≈ 2.95 µg/mL); in experiment [4] it was 6 µM (≈ 3.54 µg/mL); in experiment [5], 12 µM (≈ 7.09 µg/mL); in experiment [6], > 100 µM. Moreover, the MIC in experiment [7] is > 100 µM; in experiment [8] it was 6 µM (≈ 3.54 µg/mL); in experiment [9], 5 µM (≈ 2.95 µg/mL); in experiment [10] it was 6 µM (≈ 3.54 µg/mL).

The values above are taken from ChEMBL document CHEMBL1131483, “Discovery of novel pyridinopolyamines with potent antimicrobial activity: deconvolution of mixtures synthesized by solution-phase combinatorial chemistry” (1998).
